Published values gathered from unrelated publications.
Target: MAP kinase-interacting serine/threonine-protein kinase 1 (MKNK1, Homo sapiens, UniProt Q9BUB5)

| SMILES | assay | setting | endpoint | value |
| --- | --- | --- | --- | --- |
| COc1cc2ncnc(Nc3ccc(Oc4ccccc4)c(C)c3C)c2cc1OC | enzyme activity, inhibitor | 1 µM | inhibition | -6% |
| CNC(=O)c1ccc(Nc2ncc(C(F)(F)F)c(NCc3nccnc3N(C)S(C)(=O)=O)n2)cc1 | cell-free assay, competition with immobilised ligand | 0.1 µM | remaining binding | 83% |
| Nc1nc(Nc2ccccc2)sc1C(=O)c1c(F)cccc1F | enzyme activity, inhibitor | 10 µM | remaining activity | 110% |
| Nc1ncnc2occ(-c3ccc(NC(=O)Nc4cc(C(F)(F)F)ccc4F)cc3)c12 | cell-free assay, inhibitor | 20 µM | remaining signal | 0% |
| CCCCN(CCCC)C(=O)CN1C[C@H](c2cc(OC)c3c(c2)OCO3)[C@@H](C(=O)O)[C@@H]1CC(C)(C)CCC | cell-free assay, competition with immobilised ligand | 1 µM | remaining binding | 93.3% |
| O=C1Nc2ccc(Cl)cc2C1=Cc1cc(Cl)c(O)c(Cl)c1 | cell-free assay | 0.5 µM | remaining signal | 103% |
| Cn1c(=O)n(-c2ccc(C(C)(C)C#N)cc2)c2c3cc(-c4cnc5ccccc5c4)ccc3ncc21 | enzyme activity, inhibitor | 10 µM | remaining activity | 101% |
| CC(C)(O)[C@H]1CC[C@H](Nc2ccc3ncc(-c4cccc(C(F)(F)F)c4)n3n2)CC1 | enzyme activity, inhibitor | 1 µM | remaining activity | 73.7% |
| Oc1cccc(-c2nc(N3CCOCC3)c3oc4ncccc4c3n2)c1 | enzyme activity, inhibitor | 10 µM | remaining activity | 97% |
| COc1cc(/C=C/C(=O)CC(=O)/C=C/c2ccc(O)c(OC)c2)ccc1O | enzyme activity, inhibitor | 1 µM | activity vs control | 112% |
| FC(F)(F)Oc1cccc(-c2cnc3ccc(-c4ccncc4)nn23)c1 | enzyme activity, inhibitor, radiometric | 1 µM | activity vs control | 75% |
| CS(=O)(=O)Nc1cccc(-c2csc(NC(=O)CSc3nc4nccnc4c(=O)n3CCc3ccccc3)n2)c1 | enzyme activity, inhibitor | 10 µM | inhibition | -14% |
| N#CCCc1ccc2c(c1)-c1[nH]c3ccc([N+](=O)[O-])cc3c1CC(=O)N2 | cell-free assay | 0.5 µM | remaining signal | 66.7% |
| CC(C)(C)c1nc2c(s1)c1nc(N)ncc1c1ccc(NS(=O)(=O)c3c(F)cccc3F)c(F)c12 | enzyme activity, inhibitor, radiometric | 1 µM | remaining activity | 117% |
| Cc1nc(C2CCN(C(=O)c3ccc(OC(F)(F)F)cc3N)CC2)c2ncc(N3CCN(C)CC3)cc2n1 | cell-free assay, competition with immobilised ligand | 1 µM | remaining binding | 100% |
| O=C(Nc1cnn(-c2csc(C(=O)NC3COC3)c2)c1)Nc1ccccc1Cl | enzyme activity, inhibitor | 5 µM | remaining activity | 94.3% |
| CN(C)c1ncnc(-c2ccc3nc(Nc4cc(CN5CCN(C(=O)CC(F)(F)F)CC5)ccn4)[nH]c3c2)c1Cl | cell-free assay, competition with immobilised ligand | 1 µM | remaining binding | 62% |
| CC[C@H](CO)Nc1nc(NCc2ccccc2)c2ncn(C(C)C)c2n1 | cell-free assay | 0.5 µM | remaining signal | 96.4% |
| COc1ccc2c(c1)O[C@H](c1ccc(OC)c(OC)c1)C[C@@H]2NC(=O)C1(c2ccc3c(c2)OC(F)(F)O3)CC1 | cell-free assay, competition with immobilised ligand | 1 µM | remaining binding | 81% |
| COc1cc(Nc2cnc(C#N)c(O[C@H](C)CN(C)C)n2)ncc1-c1cnn(C)c1 | enzyme activity, inhibitor, radiometric | 1 µM | remaining activity | 94% |
| FC(F)(F)c1ccc2c(c1)nc(-c1cccnc1)n2C1CC1 | cell-free assay, competition with immobilised ligand | 1 µM | remaining binding | 100% |
| CC(C)(C)C(=O)c1sc(NC2CCCCC2)nc1N | enzyme activity, inhibitor | 10 µM | remaining activity | 105% |
